From publication PMC5576721 (Biochemistry, 2015)
“Also recorded” adds a separate entry of the source.

Experiments:
core^S [1] = test: SEC titration of C34-AL647 into core^S; type: binding, HIV-1; conditions: fits of 280 and 609+650 nm peak areas
core^SP [2] = test: SEC titration of C34-AL647 into core^SP; type: binding, HIV-1
6-helix = test: SEC-MALS binding stoichiometry with 6-helix; set-up: species or system HIV-1; conditions: 5-fold molar excess C34, 200 μg 6-helix, 10 mM Tris-HCl pH 7.6, 150 mM NaCl
core^S [3] = test: SEC-MALS binding stoichiometry with core^S; set-up: species or system HIV-1
core^SP [4] = test: SEC-MALS and SEC displacement of C38 / C38-AL647 from core^SP; type: binding, HIV-1; conditions: 5-fold molar excess C34, SEC–MALS, confirmed with core^SP-AL647
core^S [5] = test: Native-PAGE band shift with core^S; type: binding, HIV-1; conditions: 10 μM core^S, 30 min, room temperature, 20% homogeneous gel
core^S [6] = test: Circular dichroism of core^S with and without C34; set-up: species or system HIV-1
core^SP [7] = test: Circular dichroism of core^SP with and without C34; set-up: species or system HIV-1; conditions: core^SP 2.5 μM trimer, 5-fold excess C34, buffer A pH 7.6, 20 °C
Summary of the method: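 CoreSP (N-HR and C-HR peptides counted as one unit) is used at 2.5 μM trimer, alone or with a 5-fold molar excess of C34, in 10 mM Tris-HCl pH 7.6 with 150 mM NaCl. Spectra are recorded at 20 °C in a 0.1 cm path-length flat cell. α-Helical content is estimated by CDNN.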

N-Cys core^S = test: DEER EPR of N-Cys core^S with and without C34; set-up: species or system HIV-1; conditions: 50 μM subunits, 1.2-fold molar excess C34, Q-band, 50 K
core^S [8] = test: ITC with core^S; type: binding, HIV-1; conditions: C34 0.05–0.1 mM into 5–10 μM core^S, 10 mM Tris-HCl pH 7.6, 150 mM NaCl, 25 °C, iTC200
5-helix [9] = conditions: 5-fold molar excess C34, 200 μg 5-helix, 10 mM Tris-HCl pH 7.6, 150 mM NaCl
5-helix [10] = test system: 5-helix
HIV-1 fusion = conditions: ref [17] Markosyan et al.; cited from earlier work
[11] = molecular target: single-chain five-helix bundle (5-helix) (HIV-1) (UniProt P04578); test: SEC-MALS
[12] = molecular target: single-chain six-helix bundle (6-helix) (HIV-1) (UniProt P04578); test: SEC-MALS
[13] = molecular target: the molecule itself; test: composition gradient–MALS

Ac-C-HR^628–661-NH2 [C34]
cooperativity of binding to core^S (core^S [1]): no evidence of any cooperativity | equilibrium constant for the exchange reaction of C34 with C38 (core^SP [2]; core^SP, value in discussion): 0.9 | cooperativity of exchange with core^SP (core^SP [2]; fits of 609+650 nm peak areas): no evidence of any cooperativity | binding to 6-helix (stoichiometry) (6-helix): weak binding of C34 as a 1:1 complex | binding stoichiometry with core^S (core^S [3]; 5-fold molar excess C34, 10 mM Tris-HCl pH 7.6, 150 mM NaCl): one core^S trimer to two C34 peptides with no dissociation of the core^S trimer; also recorded: binding of two C34 molecules to one core^S trimer | evidence for a 1:3 core^S–(C34)3 complex (core^S [3]; SEC–MALS and band-shift assays): no evidence of the existence of a 1:3 core^S–(C34)3 complex | displacement of C38 from core^SP (core^SP [4]): binding of C34 to core^SP is accompanied by displacement of C38 | binding to core^S by native-PAGE (core^S [5]): even at 3:1 and 3:2 core^S:C34 ratios (Figure 4C) a significant amount of complex comprising two C34 molecules bound to one core^S trimer is formed; also recorded: binding of C34 is clearly evident | increase in helicity of core^S on C34 binding (core^S [6]; core^S 7 μM trimer, 5-fold molar excess C34, buffer A pH 7.6, 20 °C): ~ 18% | additional residues in helical conformation of core^S trimer (core^S [6]; two C34 bound, two C28 C-HR displaced, 5-fold molar excess C34): 30 residues | change in helicity of core^SP on C34 binding (core^SP [7]): no change in helicity | effect of C34 on DEER dipolar evolution data / P(r) of N-Cys core^S (N-Cys core^S): negligible effect | heat signature in ITC with core^S (core^S [8]): did not yield a heat signature | binding to 5-helix (stoichiometry) (5-helix [9]): binds with a 1:1 stoichiometry | binding to 5-helix by native-PAGE (5-helix [10]; native-PAGE, room temperature): binding of C34 is clearly evident | stoichiometry of binding to 5-helix by native-PAGE (5-helix [10]; positive control): 1:1 stoichiometry of binding | time window of fusion inhibitory activity (HIV-1 fusion): can extend from the point at which the prehairpin intermediate of gp41 becomes accessible through the formation of late prebundle intermediates and labile pore formation, but not after irreversible formation of the six-helix bundle

C34 peptide (chemically synthesized, Ac-C-HR^628–661-NH2) (from UniProt P04578 628-661)
stoichiometry N (C34 per 5-helix) [11]: 1 | stoichiometry N (C34 per 6-helix) [12]: 1

B1: core^S (N34^546–579-(L6)-C28^628–655), homotrimeric six-helix bundle of gp41 (domain or fragment)
chain: SGIVQQQNNLLRAIEAQQHLLQLTVWGIKQLQARSGGRGGWMEWDREINNYTSLIHSLIEESQNQQEK
Kd [13]: < 250 nM
